Assay results taken from ChEMBL document CHEMBL1153511, “Synthesis and biological evaluation of sphingosine kinase substrates as sphingosine-1-phosphate receptor prodrugs” (2009).
Activity calls are given as the source filed them. The rule behind the calls is not given here.

What was measured:
[1] = biological target: Sphingosine 1-phosphate receptor 1 (Homo sapiens) (UniProt P21453); assay: Ratio of agonistic EC50 for S1P to compound for human S1P1 receptor by [35S]GTPgammaS binding assay; assay type: functional
Sphingosine 1-phosphate receptor 1 (Homo sapiens), sequence (P21453 whole entry): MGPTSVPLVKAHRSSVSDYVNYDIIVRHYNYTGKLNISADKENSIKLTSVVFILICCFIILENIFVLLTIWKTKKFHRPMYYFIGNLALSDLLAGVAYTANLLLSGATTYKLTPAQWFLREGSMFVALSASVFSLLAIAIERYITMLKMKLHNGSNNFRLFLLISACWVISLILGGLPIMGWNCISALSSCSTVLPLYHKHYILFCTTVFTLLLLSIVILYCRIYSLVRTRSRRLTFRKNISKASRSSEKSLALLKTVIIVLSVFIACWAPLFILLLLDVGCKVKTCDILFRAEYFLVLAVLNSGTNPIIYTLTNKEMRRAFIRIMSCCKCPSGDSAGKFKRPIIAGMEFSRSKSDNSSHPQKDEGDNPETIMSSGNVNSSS
Outline: (§1)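 The chemically phosphorylated compounds were tested as agonists at each individual S1P receptor. Agonist-stimulated binding of GTP[γ-35S] to membranes was measured. EC50 and Emax were normalized to those of S1P run in the same assay.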

[2] = biological target: Sphingosine 1-phosphate receptor 5 (Homo sapiens) (UniProt Q9H228); assay: Ratio of agonistic Emax for S1P to compound for human S1P5 receptor by [35S]GTPgammaS binding assay; assay type: functional; outline: as §1
Sphingosine 1-phosphate receptor 5 (Homo sapiens), sequence (Q9H228 whole entry): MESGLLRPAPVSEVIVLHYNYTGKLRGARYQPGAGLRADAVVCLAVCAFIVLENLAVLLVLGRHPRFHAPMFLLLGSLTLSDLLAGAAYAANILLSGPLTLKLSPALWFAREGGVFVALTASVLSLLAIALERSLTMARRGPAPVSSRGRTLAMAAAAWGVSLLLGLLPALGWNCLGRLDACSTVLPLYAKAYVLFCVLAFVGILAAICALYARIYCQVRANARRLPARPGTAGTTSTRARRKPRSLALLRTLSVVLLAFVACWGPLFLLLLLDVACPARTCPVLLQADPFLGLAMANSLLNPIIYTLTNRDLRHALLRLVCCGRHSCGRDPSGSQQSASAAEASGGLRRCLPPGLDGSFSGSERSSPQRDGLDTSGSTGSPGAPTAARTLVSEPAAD

[3] = biological target: Sphingosine 1-phosphate receptor 5 (Homo sapiens) (UniProt Q9H228); assay: Ratio of agonistic EC50 for S1P to compound for human S1P5 receptor by [35S]GTPgammaS binding assay; assay type: functional; outline: as §1
[4] = biological target: Sphingosine 1-phosphate receptor 1 (Homo sapiens) (UniProt P21453); assay: Ratio of agonistic Emax for S1P to compound for human S1P1 receptor by [35S]GTPgammaS binding assay; assay type: functional; outline: as §1
[5] = biological target: Sphingosine 1-phosphate receptor 2 (Homo sapiens) (UniProt O95136); assay: Ratio of agonistic Emax for S1P to compound for human S1P2 receptor by [35S]GTPgammaS binding assay; assay type: functional; outline: as §1
Sphingosine 1-phosphate receptor 2 (Homo sapiens), sequence (O95136 whole entry): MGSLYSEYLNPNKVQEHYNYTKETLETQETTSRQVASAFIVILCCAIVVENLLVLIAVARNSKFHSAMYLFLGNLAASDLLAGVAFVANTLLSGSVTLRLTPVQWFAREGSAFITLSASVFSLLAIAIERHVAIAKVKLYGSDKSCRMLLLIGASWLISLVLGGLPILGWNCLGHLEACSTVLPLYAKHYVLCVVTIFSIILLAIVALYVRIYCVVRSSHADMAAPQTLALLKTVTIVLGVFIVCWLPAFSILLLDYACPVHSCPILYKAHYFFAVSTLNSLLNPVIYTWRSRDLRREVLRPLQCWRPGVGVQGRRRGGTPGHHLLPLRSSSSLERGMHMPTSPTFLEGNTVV

Mus musculus = assay: Induction of S1P1-mediated lymphopenia in mouse assessed as lymphocyte depletion at 10 mg/kg, ip after 20 hrs; assay type: functional; conditions: route intraperitoneal
Outline: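 Mice received a single ip injection. Lymphocyte depletion from peripheral blood was assessed 20 h after dosing.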

[6] = biological target: T1, Sphingosine kinase 2 (Homo sapiens) (UniProt Q9NRA0); assay: Activity at human SPHK2 at 100 uM
T1 sequence (whole entry): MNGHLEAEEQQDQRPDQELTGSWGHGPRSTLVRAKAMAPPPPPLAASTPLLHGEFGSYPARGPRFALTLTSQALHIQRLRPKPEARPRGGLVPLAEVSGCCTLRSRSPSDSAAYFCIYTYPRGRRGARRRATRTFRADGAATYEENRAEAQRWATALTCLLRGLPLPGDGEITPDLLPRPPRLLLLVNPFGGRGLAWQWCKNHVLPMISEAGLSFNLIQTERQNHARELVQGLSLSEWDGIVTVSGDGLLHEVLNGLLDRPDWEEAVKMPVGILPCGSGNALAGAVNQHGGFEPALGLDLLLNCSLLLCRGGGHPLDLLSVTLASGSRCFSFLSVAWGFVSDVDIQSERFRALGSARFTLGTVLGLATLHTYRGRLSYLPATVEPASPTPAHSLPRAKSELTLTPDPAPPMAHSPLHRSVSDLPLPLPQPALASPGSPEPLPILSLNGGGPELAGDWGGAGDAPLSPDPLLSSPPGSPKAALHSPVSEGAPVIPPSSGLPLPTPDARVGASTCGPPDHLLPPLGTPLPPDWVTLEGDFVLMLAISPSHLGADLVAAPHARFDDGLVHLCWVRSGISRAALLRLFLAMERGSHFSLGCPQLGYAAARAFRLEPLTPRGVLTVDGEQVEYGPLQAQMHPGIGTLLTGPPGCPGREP

[7] = biological target: T1, Sphingosine kinase 2 (Homo sapiens); assay: Activity at human SPHK2 at 15 uM
[8] = biological target: Sphingosine 1-phosphate receptor 3 (Homo sapiens) (UniProt Q99500); assay: Ratio of agonistic Emax for S1P to compound for human S1P3 receptor by [35S]GTPgammaS binding assay; assay type: functional; outline: as §1
Sphingosine 1-phosphate receptor 3 (Homo sapiens), sequence (Q99500 whole entry): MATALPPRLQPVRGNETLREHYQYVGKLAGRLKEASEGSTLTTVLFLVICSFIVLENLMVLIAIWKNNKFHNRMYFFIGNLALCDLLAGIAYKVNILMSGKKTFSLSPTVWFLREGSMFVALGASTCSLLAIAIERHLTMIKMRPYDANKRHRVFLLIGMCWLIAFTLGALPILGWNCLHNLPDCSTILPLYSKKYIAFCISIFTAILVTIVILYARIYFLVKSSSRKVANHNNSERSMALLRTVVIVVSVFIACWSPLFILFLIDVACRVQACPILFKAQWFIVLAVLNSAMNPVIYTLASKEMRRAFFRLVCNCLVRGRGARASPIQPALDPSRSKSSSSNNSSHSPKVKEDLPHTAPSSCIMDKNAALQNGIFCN

[9] = biological target: Sphingosine 1-phosphate receptor 3 (Homo sapiens) (UniProt Q99500); assay: Ratio of agonistic EC50 for S1P to compound for human S1P3 receptor by [35S]GTPgammaS binding assay; assay type: functional; outline: as §1
[10] = biological target: Sphingosine 1-phosphate receptor 2 (Homo sapiens) (UniProt O95136); assay: Ratio of agonistic EC50 for S1P to compound for human S1P2 receptor by [35S]GTPgammaS binding assay; assay type: functional; outline: as §1
[11] = biological target: T2, Sphingosine 1-phosphate receptor 4 (Homo sapiens) (UniProt O95977); assay: Ratio of agonistic EC50 for S1P to compound for human S1P4 receptor by [35S]GTPgammaS binding assay; assay type: functional; outline: as §1
T2 sequence (whole entry): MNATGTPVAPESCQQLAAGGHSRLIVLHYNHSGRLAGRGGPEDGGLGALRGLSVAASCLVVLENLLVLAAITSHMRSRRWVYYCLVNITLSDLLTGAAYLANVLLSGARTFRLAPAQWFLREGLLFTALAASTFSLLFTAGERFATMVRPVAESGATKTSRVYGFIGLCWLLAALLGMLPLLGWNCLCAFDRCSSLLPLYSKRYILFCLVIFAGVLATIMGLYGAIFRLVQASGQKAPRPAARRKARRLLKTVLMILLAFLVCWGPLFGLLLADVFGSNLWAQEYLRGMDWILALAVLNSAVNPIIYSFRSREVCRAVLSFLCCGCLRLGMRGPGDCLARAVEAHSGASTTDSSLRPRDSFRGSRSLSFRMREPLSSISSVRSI

[12] = biological target: T2, Sphingosine 1-phosphate receptor 4 (Homo sapiens); assay: Ratio of agonistic Emax for S1P to compound for human S1P4 receptor by [35S]GTPgammaS binding assay; assay type: functional; outline: as §1
[13] = biological target: Sphingosine kinase 1 (Homo sapiens) (UniProt Q9NYA1); assay: Activity at human SPHK1 at 100 uM
Sphingosine kinase 1 (Homo sapiens), sequence (Q9NYA1 whole entry): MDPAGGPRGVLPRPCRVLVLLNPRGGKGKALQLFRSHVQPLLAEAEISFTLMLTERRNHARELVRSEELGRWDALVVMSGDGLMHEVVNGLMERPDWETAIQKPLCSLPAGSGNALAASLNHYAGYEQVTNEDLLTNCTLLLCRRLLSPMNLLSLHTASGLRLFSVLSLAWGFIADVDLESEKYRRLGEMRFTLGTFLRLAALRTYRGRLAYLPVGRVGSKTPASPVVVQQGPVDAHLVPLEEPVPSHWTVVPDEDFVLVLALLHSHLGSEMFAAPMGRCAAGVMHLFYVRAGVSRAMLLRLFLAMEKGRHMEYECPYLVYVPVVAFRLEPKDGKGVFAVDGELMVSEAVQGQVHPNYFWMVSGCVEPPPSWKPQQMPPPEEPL

| Ratio EC50 [1] | Ratio [2] | Ratio EC50 [3] | Ratio [4] | Ratio [5] | Activity [6] | Activity [7] [%] | Ratio [8] | Ratio EC50 [9] | Ratio EC50 [10] | Ratio EC50 [11] | Ratio [12] | Activity [13] | SMILES | Activity (Mus musculus) [%] |
| --- | --- | --- | --- | --- | --- | --- | --- | --- | --- | --- | --- | --- | --- | --- |
| 2.5 | 1 | 21.6 | 1 | 0 |  |  |  |  |  |  |  |  | CCCCCCCCc1ccc(-c2nc(C(C)(N)COP(=O)(O)O)no2)cc1 (centres undefined) |  |
|  |  |  |  |  | inactive |  |  |  |  |  |  |  | CCCCCCCCc1ccc(-c2cnc([C@](C)(N)CO)[nH]2)cc1 | 75 |
|  |  |  |  |  |  | 20 |  |  |  |  |  |  | CCCCCCCCc1ccc(-c2cnc([C@@](C)(N)CO)[nH]2)cc1 | 75 |
| 4.28 | 0.6 | 24.1 | 0.8 | 0 |  |  | 1 | 52.5 |  |  |  |  | CCCCCCCCc1ccc(-c2coc(C(C)(N)COP(=O)(O)O)n2)cc1 (centres undefined) |  |
| 24.4 | 0.73 | 4.35 | 0.89 | 0 |  |  | 0.51 | 23 | inactive | 0.52 | 0.81 |  | CCCCCCCCc1ccc(-c2noc(C(C)(N)COP(=O)(O)O)n2)cc1 (racemic) |  |
| 1.09 | 0.83 | 3.62 | 0.87 | 0 |  |  | 0.65 | 50.8 | inactive | 0.59 | 0.93 |  | CCCCCCCCc1ccc(-c2cnc([C@@](C)(N)COP(=O)(O)O)[nH]2)cc1.O=C(O)C(F)(F)F.O=C(O)C(F)(F)F | 75 |
| 8.09 | 0.83 | 16.1 | 0.92 | 0 |  |  | 0.61 | 1000 | inactive | 4.13 | 1.19 |  | CCCCCCCCc1ccc(-c2cnc([C@](C)(N)COP(=O)(O)O)[nH]2)cc1.O=C(O)C(F)(F)F.O=C(O)C(F)(F)F | 75 |
|  |  |  |  |  |  |  |  |  |  |  |  | Active | CCCCCCCCc1ccc(-c2nc(C(C)(N)CO)no2)cc1 (centres undefined) |  |
